Our source for the MIC, CC50 and EC50 values is ChEMBL document CHEMBL1154855 (Eur J Med Chem, 2010).

Converted amounts (≈) assume the structure as drawn. Bounds are passed on as bounds.

What is called MIC is the least concentration at which growth counts as inhibited. By CC50 is commonly meant the concentration giving 50% cytotoxicity. As usually defined, the EC50 is the concentration at which the effect is half-maximal.

One series relates to Streptococcus viridans. Nature of the series: Antibacterial activity against Streptococcus viridans after 24 hrs by broth microdilution method. It counts as functional. The essentials: (§1)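 Clinical isolates. Each dilution received 100 μl of 0.5 McFarland fresh culture. Solvent (DMSO), growth and standard controls were included. Tubes were incubated at 37 °C for 24 h. MIC is the highest dilution showing no turbidity. Tests were run in triplicate, with at least two repetitions.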
In general terms: Broth dilution looks for growth in wells or tubes with falling amounts of substance.

A further series relates to Escherichia coli. Nature of the series: Antibacterial activity against Escherichia coli after 24 hrs by broth microdilution method. It counts as functional. The essentials: as §1
The subject of the next series is Klebsiella pneumoniae. Nature of the series: Antibacterial activity against Klebsiella pneumoniae after 24 hrs by broth microdilution method. It counts as functional. The essentials:
as §1

The next series has as its system Proteus mirabilis. Nature of the series: Antibacterial activity against Proteus mirabilis after 24 hrs by broth microdilution method. It counts as functional. The essentials:
as §1

The test system of series [1] is HeLa. Nature of the series: Cytotoxicity against VSV infected human HeLa cells by trypan blue exclusion method. To be noted: hela. It counts as cell-based. The essentials: (§2)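 Uninfected confluent cultures were run in parallel with the infected cultures. Medium was replaced by 1 ml maintenance medium with serial compound concentrations; cell controls received no compound. Cultures were incubated at 37 °C. After 2 and 7 days, compound was withdrawn and viability was determined by trypan blue exclusion.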

In series [2] the test system is Mammalian orthoreovirus 1. Nature of the series: Antiviral activity against Reovirus 1 infected in african green monkey Vero cells assessed as protection from virus-induced cytopathogenicity after 6 to 7 days by MTT assay. To be noted: Mammalian orthoreovirus 1, Vero. It counts as functional, organism-based. (In general: Damage to the host cells serves as the signal in cytopathic effect assays.)

Another series concerns Coxsackievirus B4. Nature of the series: Antiviral activity against Human coxsackievirus B4 infected in african green monkey Vero cells assessed as protection from virus-induced cytopathogenicity after 2 days by MTT assay. It counts as functional, organism-based. The conditions noted are these: Enterovirus B, 48 h.
The test system of series [3] is HeLa. Nature of the series: Cytotoxicity against Human coxsackievirus B4 infected human HeLa cells by trypan blue exclusion method. It counts as cell-based. The conditions noted are these: hela. In outline:
as §2

The test system of series [4] is Vesicular stomatitis virus. Nature of the series: Antiviral activity against VSV infected in human HeLa cells assessed as protection from virus-induced cytopathogenicity after 1 to 2 days by MTT assay. It counts as functional, organism-based.
Another series concerns Sindbis virus. Nature of the series: Antiviral activity against Sindbis virus infected in african green monkey Vero cells assessed as protection from virus-induced cytopathogenicity after 2 to 3 days by MTT assay. It counts as functional, organism-based.
The subject of series [5] is Vero. Nature of the series: Cytotoxicity against Reovirus 1 infected african green monkey Vero cells by trypan blue exclusion method. It counts as cell-based. The conditions noted are these: chlorocebus sabaeus, vero. The essentials:
as §2

Series [6] has as its system Vero. Nature of the series: Cytotoxicity against PIV 3 infected african green monkey Vero cells by trypan blue exclusion method. It counts as cell-based. To be noted: chlorocebus sabaeus, vero. The essentials:
as §2

A further series concerns Human respirovirus 3. Nature of the series: Antiviral activity against PIV 3 infected in african green monkey Vero cells assessed as protection from virus-induced cytopathogenicity after 6 to 7 days by MTT assay. It counts as functional, organism-based. The conditions noted are these: Human respirovirus 3, Vero.
For series [7], the system named is Vero. Nature of the series: Cytotoxicity against Punta Toro virus infected african green monkey Vero cells by trypan blue exclusion method. It counts as cell-based. The conditions noted are these: chlorocebus sabaeus, vero. The essentials: as §2
The subject of series [8] is Vero. Nature of the series: Cytotoxicity against Sindbis virus infected african green monkey Vero cells by trypan blue exclusion method. It counts as cell-based. To be noted: chlorocebus sabaeus, vero. In outline:
as §2

Series [9] relates to Vero. Nature of the series: Cytotoxicity against Human coxsackievirus B4 infected african green monkey Vero cells by trypan blue exclusion method. It counts as cell-based. To be noted: chlorocebus sabaeus, vero. The essentials:
as §2

Another series deals with Punta Toro virus. Nature of the series: Antiviral activity against Punta Toro virus infected in african green monkey Vero cells assessed as protection from virus-induced cytopathogenicity by MTT assay. It counts as functional, organism-based.
Series [10] deals with HeLa. Nature of the series: Cytotoxicity against Respiratory syncytial virus infected human HeLa cells by trypan blue exclusion method. To be noted: hela. It counts as cell-based. In outline: as §2
For series [11], the system named is Respiratory syncytial virus. Nature of the series: Antiviral activity against Respiratory syncytial virus infected in human HeLa cells assessed as protection from virus-induced cytopathogenicity after 4 days by MTT assay. To be noted: 96 h. It counts as functional, organism-based.
The mark [12] stands for this setting: Escherichia coli, 24 h, read-out: MIC.
[13] abbreviates: Klebsiella pneumoniae, 24 h, read-out: MIC.
Setting [14] is: Proteus mirabilis, 24 h, read-out: MIC.

In the case of `CC1(C)S[C@@H]2[C@H](NC(=O)[C@H](N)c3ccccc3)C(=O)N2[C@H]1C(=O)O` [AMPICILLIN TRIHYDRATE], the MIC in the series with Streptococcus viridans (Streptococcus viridans, 24 h, read-out: MIC) was greater than 2.47 µM; in the series on Escherichia coli (setting [12]), 1.23 µM; with Klebsiella pneumoniae (setting [13]), 0.6 µM; in the series with Proteus mirabilis (setting [14]), 1.23 µM.
In the case of `Nc1ncnc2c1ncn2C[C@H](O)CO` [(S)-DHPA], the cytotoxic concentration (CC50) in the series on HeLa [1], in the series with HeLa [3], with Vero [5], with Vero [6], with Vero [7] and with Vero [8] was greater than 250 µM in each case. For the same compound, the CC50 in the series with Vero [9] and in the series with HeLa [10] was greater than 250 µM each time. Moreover, the half-maximal effective concentration (EC50) in series [2] is greater than 250 µM; with Coxsackievirus B4, greater than 250 µM; in series [4], 146 µM; with Sindbis virus it was greater than 250 µM; in the series on Human respirovirus 3 it was greater than 250 µM; with Punta Toro virus, greater than 250 µM. The EC50 in [11] amounted to 146 µM.
As for `CCCCCCCCCCCCCCCC(=O)Oc1ccc(/C=C/C(=O)CC(=O)/C=C/c2ccc(OC(=O)CCCCCCCCCCCCCCC)c(OC)c2)cc1OC`, the MIC with Escherichia coli (setting [12]), in the series on Klebsiella pneumoniae (setting [13]) and with Proteus mirabilis (setting [14]) was 0.53 µM (≈ 0.448 µg/mL) in each case.
As to GENTAMICIN SULFATE, the minimum inhibitory concentration (MIC) with Streptococcus viridans, in the series with Escherichia coli, in the series with Klebsiella pneumoniae and in the series with Proteus mirabilis was greater than 1.73 µM throughout.
